Assay [1] deals with L1210. Kind of assay: Antitumor activity was determined against the ip implanted L1210 leukemia in mice by percent median survival rate (treated/control) at 300 mg/kg (treatment of 1qd schedule) dosage; 20.5/6.5. In kind it is functional, Mus musculus. Conditions: route intraperitoneal. In outline:
(§1)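 DBA/2J mice, 23-28 g, in groups of 6, were inoculated ip with 1×10^6 L1210 cells on day 0. Dosing was ip starting 24 h later on the stated daily schedules. Conjugates were given as sonicated solutions and reference prodrugs as suspensions in 0.9% NaCl with 0.5% Tween-80. Mice were observed daily until death or 45 days. Median survival T/C was calculated from survivors per NCI protocols.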

Assay [2] deals with L1210. Kind of assay: Antitumor activity was determined against the ip implanted L1210 leukemia in mice by range in survival days at 40 mg/kg (treatment of 1-5qd schedule) dosage; 24->45. In kind it is functional, Mus musculus. The note with it: route intraperitoneal. The essentials:
as §1

Assay [3] concerns L1210. Kind of assay: Antitumor activity was determined against the ic implanted L1210 lymphoid leukemia in mice by percent median survival rate (treated/control) at 80 mg/kg (1-5qd treatment schedule) dosage; 22.0/8.0. In kind it is functional, Mus musculus.
For assay [4], the system named is L1210. The assay is described as follows: Antitumor activity was determined against the ip implanted L1210 leukemia in mice by percent increase in life span at 300 mg/kg (treatment of 1qd schedule) dosage. It is filed as functional, Mus musculus. The note with it: route intraperitoneal. In outline:
(§2)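 DBA/2J mice in groups of 6 (wt 23-28 g) were inoculated ip with 1×10^6 L1210 cells on day 0. Dosing was ip from 24 h, in 0.9% NaCl with 0.5% Tween-80 (conjugates sonicated), across a range of doses. Mice were observed daily until death or 45 days. Median T/C was computed from survivors per NCI protocols, and ILS = (T/C − 1)×100.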

Assay [5] deals with P388. Kind of assay: Antitumor activity was determined against the ip implanted P388 leukemia in mice by percent median survival rate (treated/control) at 500 mg/kg (1 qd treatment schedule) dosage; >45.0/11.0. It is filed as functional, Mus musculus. Conditions: route intraperitoneal.
For assay [6], the system named is P388. The assay is described as follows: Antitumor activity was determined against the ip implanted P388 leukemia in mice by 45-day survivors in mice at 500 mg/kg (1 qd treatment schedule) dosage. It is filed as functional, Mus musculus. The note with it: route intraperitoneal. The essentials:
(§3)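 DBA/2J mice, 23-33 g, in groups of 6, were inoculated ip with 1×10^6 P388 cells on day 0. Dosing was ip from 24 h on the stated schedules, in 0.9% NaCl with 0.5% Tween-80 (sonicated solution or suspension). Survival was followed daily until death or 45 days. Median T/C was calculated from survivors per NCI protocols, with ILS = (T/C − 1) × 100.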

Assay [7] deals with P388. The assay is described as follows: Antitumor activity against ip implanted P388 leukemia in mice expressed as active dose range (1,5,9qd treatment schedule) required to produce increase in life span by >25% was determined; Range is 100-167. It is filed as functional, Mus musculus. The essentials:
(§4)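 P388 leukemia: 1 × 10^6 cells were given ip on day 0 to DBA/2J mice, groups of 6 (23-33 g). Treatment was ip from 24 h after inoculation, vehicle 0.9% NaCl with 0.5% Tween-80. Mice were observed daily until death or 45 days. Median survival T/C was calculated from survivors per NCI protocols, and ILS = (T/C − 1) × 100. Active range means doses giving ILS ≥25%; optimal dose means greatest ILS.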

In assay [8] the test system is P388. Kind of assay: Antitumor activity was determined against the ip implanted P388 leukemia in mice by change in […] at 500 mg/kg (1 qd treatment schedule) dosage. It is filed as functional, Mus musculus. Conditions: route intraperitoneal. In outline: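 P388 leukemia, 1×10^6 cells implanted ip on day 0 into DBA/2J mice, groups of 6 (wt 23-33 g). Dosing ip started 24 h post-inoculation, vehicle 0.9% NaCl containing 0.5% Tween-80. Animals were observed daily until death or 45 days. Outputs were weight change, median survival T/C from survivors per NCI protocols, and %ILS = (T/C − 1) × 100.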

Assay [9] has as its system P388. Kind of assay: Antitumor activity was determined against the ip implanted P388 leukemia in mice by percent increase in life span at 500 mg/kg (1 qd treatment schedule) dosage. In kind it is functional, Mus musculus. Conditions: route intraperitoneal. In outline:
as §3

In assay [10] the test system is L1210. The assay is described as follows: Antitumor activity was determined against the ip implanted L1210 leukemia in mice by range in survival days at 400 mg/kg (treatment of 1qd schedule) dosage; Range is 20-33. It is filed as functional, Mus musculus. The note with it: route intraperitoneal. The essentials:
as §1

Assay [11] relates to L1210. Kind of assay: Antitumor activity was determined against the ip implanted L1210 leukemia in mice by change in […] at 80 mg/kg (treatment of 1-5qd schedule) dosage. In kind it is functional, Mus musculus. Conditions: route intraperitoneal. In outline: (§5)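 DBA/2J mice, 6 per group (wt 23-28 g), inoculated ip with 1×10^6 L1210 cells on day 0. Treatment was given ip in 0.9% NaCl with 0.5% Tween-80, starting 24 h later. Weight change was taken on day 8. Mice were observed daily until death or 45 days. Median survival T/C and %ILS = (T/C − 1) × 100 came from survivors per NCI protocols, and 45-day survivors were counted.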

The subject of assay [12] is L1210. Kind of assay: Antitumor activity was determined against the ip implanted L1210 leukemia in mice by percent median survival rate (treated/control) at 80 mg/kg (treatment of 1-5qd schedule) dosage; 25.5/7.0. In kind it is functional, Mus musculus. Conditions: route intraperitoneal. In outline: as §1
Assay [13] relates to L1210. Kind of assay: Antitumor activity against ic implanted L1210 lymphoid leukemia in mice expressed as active dose range (1 qd treatment schedule) required to produce increase in life span by >25% was determined; Range is 200-500.
The test system of assay [14] is L1210. The assay is described as follows: Antitumor activity was determined against the ip implanted L1210 leukemia in mice by change in […] at 100 mg/kg (treatment of 1-5qd schedule) dosage. Conditions: route intraperitoneal. It is filed as functional, Mus musculus. The essentials: as §5
Assay [15] deals with P388. Kind of assay: Antitumor activity was determined against the ip implanted P388 leukemia in mice by 45-day survivors in mice at 67 mg/kg (treatment of 1,5,9qd schedule) dosage. It is filed as functional, Mus musculus. The note with it: route intraperitoneal. The essentials:
as §3

The test system of assay [16] is P388. Kind of assay: Antitumor activity was determined against the ip implanted P388 leukemia in mice by range in survival days at 500 mg/kg (treatment of 1qd schedule) dosage; Range is 23->45. It is filed as functional, Mus musculus. Conditions: route intraperitoneal.
In assay [17] the test system is L1210. Kind of assay: Antitumor activity was determined against the ic implanted L1210 lymphoid leukemia in mice by range in survival days at 300 mg/kg (treatment of 1-5qd schedule) dosage; Range is 15-18. In kind it is functional, Mus musculus.
In assay [18] the test system is L1210. The assay is described as follows: Antitumor activity was determined against the ic implanted L1210 lymphoid leukemia in mice by change in […] at 100 mg/kg (treatment of 1-9qd schedule) dosage. It is filed as functional, Mus musculus. The essentials: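 DBA/2J mice, 6 per group (wt 26-32 g), inoculated ic with 1×10^5 L1210 cells on day 0. Dosing ip began 24 h after inoculation, with a sonicated solution or suspension in 0.9% NaCl containing 0.5% Tween-80, given over a range of doses. Animals were followed daily until death. Body weight change, median survival T/C, and %ILS = (T/C − 1) × 100 were computed from survivors per NCI protocols.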

The subject of assay [19] is L1210. Kind of assay: Antitumor activity was determined against the ip implanted L1210 leukemia in mice by percent increase in life span at 200 mg/kg (treatment of 1-5qd schedule) dosage. It is filed as functional, Mus musculus. Conditions: route intraperitoneal. The essentials: as §2
In assay [20] the test system is P388. The assay is described as follows: Antitumor activity was determined against the ip implanted P388 leukemia in mice by percent median survival rate (treated/control) at 500 mg/kg (treatment of 1qd schedule) dosage; 15.0/11.0. In kind it is functional, Mus musculus. Conditions: route intraperitoneal.
The test system of assay [21] is P388. Kind of assay: Antitumor activity against ip implanted P388 leukemia in mice expressed as active dose range (1 qd treatment schedule) required to produce increase in life span by >25% was determined; Range is 100-600. It is filed as functional, Mus musculus. In outline:
as §4

The structures appear in SMILES notation.

This note sets out measurements from ChEMBL document CHEMBL1123247, “Nucleoside conjugates. 7. Synthesis and antitumor activity of 1-beta-D-arabinofuranosylcytosine conjugates of ether lipids” (J Med Chem, 1986).

As usually defined, the T/C is the result in the treated group divided by that in the control group, in per cent.

For the compound `CCCCCCCCCCCCCCCC(=O)OC[C@H](COP(=O)(O)OP(=O)(O)OC[C@H]1O[C@@H](n2ccc(N)nc2=O)[C@@H](O)[C@@H]1O)OC(=O)CCCCCCCCCCCCCCC`, the median survival time in the assay with L1210 [1] is 20.5 days; with L1210 [3], 22 days. Moreover, the Range with L1210 [2] was 24. For the same compound, the ILS in the assay with L1210 [4] was 215; with P388 [9] it was more than 309. In the assay with P388 [5], this compound gave a T/C of more than 45%. For the same compound, the Survivors in the assay with P388 [6] is 4. In the assay on P388 [7], this compound yielded an Active dose range of 100 mg/kg/day. Also, in the assay on P388 [8], the Weight change is listed as -0.07 g mouse-1.
`CCCCCCCCCCCCCCCCOCC(COP(=O)(O)OP(=O)(O)OC[C@H]1O[C@@H](n2ccc(N)nc2=O)[C@@H](O)[C@@H]1O)OC(=O)CCCCCCCCCCCCCCC` (mixture of isomers) returned a Range with L1210 [10] of 20. The Weight change in the assay with L1210 [11] was found to be 0.33 g mouse-1. The T/C with L1210 [12] amounted to 25.5%. In the assay with L1210 [13], the Active dose range is 200 mg/kg/day.
As to `CCCCCCCCCCCCCCCCCCOCC(COP(=O)(O)OP(=O)(O)OC[C@H]1O[C@@H](n2ccc(N)nc2=O)[C@@H](O)[C@@H]1O)OC(=O)CCCCCCCCCCCCCCC` (mixture of isomers), the Weight change in the assay with L1210 [14] is reported as -0.95 g mouse-1. In the assay with P388 [15], this compound came in with a Survivors of 0. For the same compound, the Range with P388 [16] is listed as 23.
Regarding `Nc1ccn([C@@H]2O[C@H](CO)[C@@H](O)[C@@H]2O)c(=O)n1` [CYTARABINE], the Range with L1210 [17] was determined as 15. The compound further had a Weight change with L1210 [18] of -5.8. Besides, the ILS in the assay with L1210 [19] is 143. In the assay on P388 [20], this compound yielded a T/C of 15%. The same compound displayed an Active dose range in the assay with P388 [21] of 100 mg/kg/day.
